Test results published in ChEMBL document CHEMBL1136814, “Design of a new peptidomimetic agonist for the melanocortin receptors based on the solution structure of the peptide ligand, Ac-Nle-cyclo[Asp-Pro-DPhe-Arg-Trp-Lys]-NH(2)” (Bioorg Med Chem Lett, 2003).

How the values were obtained:
Melanocortin receptor 4 [1] = target: T1, Melanocortin receptor 4 (Homo sapiens, UniProt P32245); experiment: Binding affinity towards human melanocortin 4 receptor (hMC4R) using [125I]NDP-alpha-MSH as radioligand
How it was run: (§1)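 Nonspecific binding taken with excess unlabeled NDP-MSH. Stopped by rapid filtration through GF/C glass-fibre filters, three ice-cold water washes, bound radioactivity by scintillation counting. IC50 from nonlinear regression of concentration curves.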

Melanocortin receptor 3 = Melanocortin receptor 3 (Homo sapiens, UniProt P41968); experiment: Binding affinity towards human melanocortin 3 receptor (hMC3R) using [125I]NDP-alpha-MSH as radioligand; how it was run: as §1
[2] = target: Melanocyte-stimulating hormone receptor (Mus musculus, UniProt Q01727); experiment: Binding affinity towards mouse Melanocortin 1 receptor (mMC1R) using [125I]NDP-alpha-MSH as radioligand
How it was run: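 Receptor membranes ([…]) incubated 2 h at 30 °C in assay buffer with test compound at various concentrations plus 0.2 nM 125I-NDP-α-MSH. Nonspecific binding taken with excess unlabeled NDP-MSH. Stopped by rapid filtration through GF/C glass-fibre filters, three ice-cold water washes, bound radioactivity by scintillation counting. IC50 from nonlinear regression of concentration curves.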

Melanocortin receptor 4 [3] = target: T1, Melanocortin receptor 4; experiment: Intracellular levels of cAMP in HEK 293 cells expressing human melanocortin 4 receptor (hMC4R); format: cell-based, HEK293
How it was run: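 Cells seeded at 75,000/well on fibronectin and assayed about 48 h later. Medium replaced with DMEM containing IBMX, peptide added across a six-point dilution range starting at 0.1 nM, 30 min at 37 °C. Lysis stopped the reaction; cAMP quantified by chemiluminescent ELISA. EC50 reported as mean ± SEM of two determinations.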

T1 sequence (P32245 whole entry): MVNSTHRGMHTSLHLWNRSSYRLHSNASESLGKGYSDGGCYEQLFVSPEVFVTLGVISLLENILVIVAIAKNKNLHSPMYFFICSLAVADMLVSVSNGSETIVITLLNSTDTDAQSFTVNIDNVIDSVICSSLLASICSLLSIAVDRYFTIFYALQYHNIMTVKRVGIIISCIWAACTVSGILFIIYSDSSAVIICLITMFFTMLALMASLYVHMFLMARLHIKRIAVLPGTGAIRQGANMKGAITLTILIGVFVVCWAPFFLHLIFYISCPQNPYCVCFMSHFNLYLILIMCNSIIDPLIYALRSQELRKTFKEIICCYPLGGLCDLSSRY
Chain of Melanocyte-stimulating hormone receptor (Q01727 whole entry): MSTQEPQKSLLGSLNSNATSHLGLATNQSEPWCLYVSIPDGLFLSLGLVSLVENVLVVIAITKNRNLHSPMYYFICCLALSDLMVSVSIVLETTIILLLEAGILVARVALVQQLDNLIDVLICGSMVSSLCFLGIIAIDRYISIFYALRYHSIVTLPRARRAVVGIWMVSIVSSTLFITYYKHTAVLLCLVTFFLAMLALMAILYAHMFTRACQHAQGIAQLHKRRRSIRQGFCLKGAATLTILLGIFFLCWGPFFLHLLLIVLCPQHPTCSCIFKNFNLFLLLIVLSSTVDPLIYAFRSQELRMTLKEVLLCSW
Chain of Melanocortin receptor 3 (P41968 whole entry): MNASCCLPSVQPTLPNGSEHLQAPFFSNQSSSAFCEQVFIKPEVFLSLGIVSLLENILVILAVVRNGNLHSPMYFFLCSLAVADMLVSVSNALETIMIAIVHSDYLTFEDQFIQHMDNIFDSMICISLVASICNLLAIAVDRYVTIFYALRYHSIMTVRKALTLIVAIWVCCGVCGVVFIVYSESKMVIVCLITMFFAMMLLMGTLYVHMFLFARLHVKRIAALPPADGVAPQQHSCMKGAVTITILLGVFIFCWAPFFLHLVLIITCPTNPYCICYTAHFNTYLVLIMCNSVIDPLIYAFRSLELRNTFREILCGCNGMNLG

| SMILES | IC50 (Melanocortin receptor 4 [1]) [µM] | IC50 (Melanocortin receptor 3) [µM] | IC50 [2] [µM] | EC50 (Melanocortin receptor 4 [3]) [µM] |
| --- | --- | --- | --- | --- |
| CC(=O)N[C@H](Cc1ccccc1)C(=O)N(CCCCNC(=N)N)C1CCC(N(CCc2c[nH]c3ccccc23)C(C)=O)CC1 (stereo in doubt; 11) | 0.5 |  |  |  |
| CC(=O)N[C@@H](Cc1ccccc1)C(=O)N(CCCCN)C1CCC(N(CCc2c[nH]c3ccccc23)C(C)=O)CC1 (stereo partly drawn) | 9.25 | > 10 | 10 |  |
| CC(=O)N[C@H](Cc1ccccc1)C(=O)N(CCCCNC(=N)N)C1CCC(N(CCc2c[nH]c3ccccc23)C(C)=O)CC1 (stereo in doubt; cis) | 0.0077 | 0.28 | 0.051 | 0.004 |
| CC(=O)N[C@H](Cc1ccccc1)C(=O)N(CCCCNC(=N)N)C1CCC(N(CCc2c[nH]c3ccccc23)C(C)=O)CC1 (stereo in doubt; trans) | 3.5 | > 10 | > 10 | 0.68 |
| CC(=O)N(CCCCN=C(N)N)C1CCC(N(CCc2c[nH]c3ccccc23)C(C)=O)CC1 (stereo not drawn) | > 10 | > 10 | > 10 |  |
| CC(=O)N[C@@H](Cc1ccccc1)C(=O)N(CCCCN=C(N)N)C1CCC(N(C)C(C)=O)CC1 (stereo partly drawn) | > 10 | > 10 | 9 |  |
